# Measured values from publication PMC11249109 (Drug Design, Development and Therapy, 2024).
# Values joined by “and” are separate entries in the source; they are usually repeats but may differ in a detail not shown here. Equal values may be shown once. Read-outs that look alike come from different tables or passages of the source.
# Key:
# [1] = rats
# [2] = system: HIV-1 protease; conditions: read-out: IC50, HIV-1 protease activity; cited from earlier work
# [3] = system: prostaglandin E2; conditions: read-out: IC50, prostaglandin E2 inhibition; cited from earlier work
# [4] = low solubility but high permeability; cited from earlier work
# [5] = Percentage recovery of unchanged panduratin A in urine and feces; format: in vivo, Male Wistar rats; conditions: rats
# Summary of the method: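 Male Wistar rats (n=5/group, fasted 12 h) were dosed with 4.5 mg/kg i.v. (tail vein) or 45 mg/kg oral pure compound, both in 50% DMSO. Urine and feces were collected in metabolic cages at 0–24 and 24–72 h. Feces were bead-homogenised in methanol. Samples were precipitated with methanol containing glycyrrhizin as internal standard and quantified by negative-ESI triple-quadrupole LC-MS (calibration 0.98–1000 μg/L). Recovery is the amount excreted divided by the dose.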
# [6] = system: Nitric oxide; conditions: read-out: IC50, nitric oxide inhibition; cited from earlier work
# [7] = Detection of panduratin A metabolites by QTOF LCMS in plasma, urine and feces; format: in vivo, Male Wistar rats; conditions: rats
# Summary of the method: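 Male Wistar rats (fasted 12 h) received 4.5 mg/kg test compound i.v. via the lateral tail vein in 50% DMSO. Plasma came from tail-vein blood spun at 5000 g, 10 min, 4°C. Urine and feces were collected in metabolic cages at 0–24 and 24–72 h. Samples were methanol-precipitated and run on QTOF LC-MS with a C18 column at 35 °C and a 0.1% formic acid water/acetonitrile gradient.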
# [8] = system: SARS-CoV-2; conditions: read-out: IC50, anti-SARS-CoV-2 activity; Vero E6 cells; cited from earlier work
# [9] = 45 mg/kg as panduratin A p.o., IC50 from ref 7
# [10] = intravenous administration, 0–72 h
compound,measurement,setting,value
COc1cc(O)c(C(=O)[C@@H]2[C@H](CC=C(C)C)C(C)=CC[C@H]2c2ccccc2)c(O)c1 [Panduratin A],plasma concentration after 72 h,[1]; 4.5 mg/kg i.v.,500 ng/mL
same,Cmax of panduratin A relative to in vitro anti-SARS-CoV-2 IC50,[1]; [9],approximately 15 fold
same,minimum plasma concentration at 24 h relative to in vitro anti-SARS-CoV-2 IC50,[1]; [9],approximately 10 fold
same,plasma concentration after 72 h,[1]; 45 mg/kg as panduratin A single p.o.,500 ng/mL
same,IC50,[2],18700 nM
same,IC50,[3],19.5 nM
same,BCS class,[4],BCS class II
same,unchanged panduratin A excreted in urine,[5]; [10],2 % of the administered dose
same,unchanged panduratin A excreted via feces,[5]; [10],25 % of the administered dose
same,unchanged panduratin A excreted in urine,"[5]; single oral administration, 0–72 h",~1 % of the administered dose
same,"unchanged panduratin A excreted in feces, over the experimental groups",[5]; summary over i.v. and oral groups,20–30 % of the administered dose and 22–60 % of the administered dose
same,IC50,[6],175 nM
same,glucuronidation form of panduratin A,[7],not detected
same,metabolites in plasma or urine (QTOF LCMS),[7]; after i.v. 4.5 mg/kg,none of the metabolites of panduratin A were detected in plasma or urine
same,IC50,[8],810 nM
